Here are results for 96 compounds from ChEMBL document CHEMBL4513216, “Probing the Open Global Health Chemical Diversity Library for Multistage-Active Starting Points for Next-Generation Antimalarials” (ACS Infect Dis, 2020).

A short description of this data set: Toxicity liver stage against HepG2, at 10uM. The settings on record: human, HepG2-A16-CD81EGFP cells; read-out: INHIBITION
Type of data set: cell-based. Set-up: test concentration 10 uM, cell line HepG2-A16-CD81EGFP. In a few lines: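 Uninfected HepG2-A16-CD81EGFP cells, 3 × 10^3 per well, 1536-well, plated on prespotted compound at 10 μM final, parasite-free screening media added to match infected plates; puromycin 10 μM positive, DMSO 0.5% negative; run in parallel with 48 h PbLuc assay at 37 °C, 5% CO2; viability by CellTiter-Glo luminescence, normalized to controls.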
In the case of `Cc1c(Cl)cccc1S(=O)(=O)N1CCC(S(=O)(=O)c2nncn2C)CC1`, the cytotoxicity at 10 µM was found to be 1.06%. `COc1ccc(CC(=O)N2CCc3nc(C(=O)N(C)C)sc3CC2)cc1`: the cytotoxicity at 10 µM came out at 15.8%. On to `Cc1noc(C[C@@H]2COC[C@H]3CN(C(=O)C4=CCCC4)C[C@@H]23)n1`, for which the cytotoxicity at 10 µM is -0.91%.

For `O=C(NCC1CCN(Cc2ccsc2)CC1)NC1CC1`, the cytotoxicity at 10 µM amounted to 6.82%. Under `Cc1cccc(N2CC(c3nnc(N)s3)CC2=O)c1` (stereo unspecified) stands 3.79%; under `CCN1CCCC(O)(CN(C)Cc2ccc(C)o2)C1` (stereo unspecified), -3.65%; under `CCn1nccc1CN(C)C(=O)Cn1cc2c(n1)c(C)nn2CC`, 15.4%. Take `COCc1nc(N(C)C)ncc1C(=O)Nc1cc(C)cc(C)c1`: the cytotoxicity at 10 µM was 6.89%. In the case of `CC(=O)N[C@H]1CCO[C@@H](c2cccc(NC(=O)c3ccc(=O)[nH]n3)c2)C1`, the cytotoxicity at 10 µM was determined as 4.46%. Take `CN1CCC(C(=O)N2CCC(c3ccc4c(N)n[nH]c4n3)CC2)CC1`: the cytotoxicity at 10 µM turned out to be 2.43%. The value for `CC1(C(=O)N2CCSCC2)CNCCO1` (stereo unspecified) was 4.79%; that for `CCC(=O)N1CCCC1(C)c1nc(C)no1` (stereo unspecified) was 1.34%; that for `c1ccc2ncc(CC3CCNC3)cc2c1` (stereo unspecified) was -1.67%. Take `Cc1nn(C)c(C)c1-c1cncc(C2CCN(S(C)(=O)=O)CC2)n1`: the cytotoxicity at 10 µM worked out at 8.88%. With `O=C(c1ccc(Cl)cc1)N1CCn2c(nn(-c3ccc(Cl)cc3)c2=O)C1`, the cytotoxicity at 10 µM worked out at 10.9%. Consider `CC(C)NC1CCN(CCc2ccc3c(c2)CCO3)CC1`, for which the cytotoxicity at 10 µM is -21.8%. Turning to `COc1ccc(Cl)cc1CCNC(=O)N(C)CC1CCOC1` (stereo unspecified), the cytotoxicity at 10 µM is 7.17%. Turning to `CCc1nnc(CS(=O)(=O)c2ccc(C)cc2)n1C`, the cytotoxicity at 10 µM was 7.05%. The value for `CNC(=O)c1cccc(CN2CCN(c3ccncc3)CC2)c1` was -19.7%; that for `COc1ccc(Cl)cc1CS(=O)(=O)Cc1noc(C)n1` was 2.32%; that for `FC(F)(F)c1cc(C2CCCN(Cc3cccnc3)C2)n[nH]1` (stereo unspecified) was -45.7%. Under `CC(c1ccncc1)N(C)C(=O)NCCOc1ccc(C#N)cc1` (stereo unspecified) stands -15.5%; under `COC(=O)c1ccc(OCC(=O)N(C)Cc2ccsc2)c(OC)c1`, 5.98%.

For `Cc1ccc(C(=O)N2CCSCC2)cc1NC(=O)NCC1CCC1`, the cytotoxicity at 10 µM was found to be 3.07%. The value for `COC(=O)CNC(=O)C(C)Oc1ccccc1C(F)(F)F` (stereo unspecified) was 6.08%; that for `O=C(CC1CN(Cc2ccccc2)CCO1)NC1CCSCC1` (stereo unspecified) was -15.1%. For the compound `Cc1cc(C(=O)NC2CC(=O)N(C(C)C)C2=O)c(C)n1C(C)C` (stereo unspecified), the cytotoxicity at 10 µM was -9.13%.

Regarding `CCSCCC(C)N(C)C(=O)c1ccc2nncn2c1` (stereo unspecified), the cytotoxicity at 10 µM is -5.4%. For `CCNC(=O)N1CCC(NC(=O)NCCCc2cccc(F)c2)C1` (stereo unspecified), the cytotoxicity at 10 µM is -47.5%. Under `Cn1cc(S(=O)(=O)N2CCC(OCCCc3ccccc3)C2)cn1` (stereo unspecified) stands 8.93%; under `CCCNC(=O)CNc1ccccc1OCCC(=O)OC`, 8.95%; under `O=C(NCC1(c2ccc(F)cc2)CCC1)N1CCC2(CCOCC2)C1`, 3.73%. As for `CCN(C(=O)CNC1CCc2ncnn2C1)C1=CCCCC1` (stereo unspecified), the cytotoxicity at 10 µM was 0.701%. The value for `O=C(NCC1(O)CCOC1)NCC1(c2ccccc2Cl)CCC1` (stereo unspecified) was -50.8%; that for `COc1ccnc(N2CCN(C(=O)CCc3cnn(C)c3)CC2)n1` was 8.72%; that for `Cn1ncnc1NS(=O)(=O)c1ccccc1` was 8.26%.

As to `O=C(CCc1cccc(Cl)c1)NS(=O)(=O)Cc1ccon1`, the cytotoxicity at 10 µM was 8.76%. For `c1ccc(-c2noc(CN3CCC(c4ccn[nH]4)CC3)n2)cc1`, the cytotoxicity at 10 µM was -1.19%. Take `Cc1ccccc1C(=O)Nc1cnn(CC(=O)NC2CCCC2)c1`: the cytotoxicity at 10 µM is -18.4%. The value for `COC(=O)C(C)(C)NC(=O)C1CC(=O)N(C)C1` (stereo unspecified) was -8.92%; that for `Cc1nc(C)c(C(=O)N2CCC(Nc3cccnc3)CC2)s1` was -6.75%.

As for `Cc1nc(C2(NCC(=O)NC(=O)NCc3cccs3)CCCCC2)no1`, the cytotoxicity at 10 µM was -9.52%. The value for `O=C(CCc1cscn1)NS(=O)(=O)c1ccc2ccccc2c1` was -13.1%. Under `CCC(=O)N1CCC2(C=C(C(=O)N3CCCC3)c3ccccc32)CC1` stands -92.8%; under `Cc1cc(CN2CC[C@@H]3O[C@@H](c4nnc(C)o4)C[C@H]3C2)no1`, -103%; under `O=C(C1CCOC1)N1C[C@H]2CN(Cc3cccc(F)c3)C(=O)[C@H]2C1` (stereo partly specified), -106%.

On to `CCn1ncnc1CN1CCC(CNC(=O)c2ccccc2C#N)C1` (stereo unspecified), for which the cytotoxicity at 10 µM was 13.2%. For the compound `O=C(O)c1cc(-c2ccncc2)cc(S(=O)(=O)N2CCSCC2)c1`, the cytotoxicity at 10 µM was determined as 3.26%. The value for `COc1ccc(F)cc1-n1cnc(CCNC(C)=O)c1` was 13.7%; that for `O=S(=O)(NCc1ccccc1)Nc1ccc(-n2cncn2)cc1` was 4.44%. Take `COc1cccc(N2CCN(Cc3cccc(CCN)c3)CC2=O)c1`: the cytotoxicity at 10 µM was -1.42%. Under `CN1CCC(NCC2(O)CCCN(Cc3ccccc3F)C2=O)CC1` (stereo unspecified) stands -12.2%. The value for `CCCc1ccc(CN2CCC3(CC2)CNC(=O)C3)o1` was -3.71%; that for `OCCN(Cc1ccccc1)Cc1nc(-c2ccc3c(c2)OCO3)no1` was 4.74%. Under `CCc1cc(N2CCC(N3CCSCC3)CC2)n2nccc2n1` stands 0.998%; under `CC[C@H]1COCCN1C(=O)CCCn1nnc(-c2ccc(F)cc2)n1`, 13.4%.

On to `CS(=O)(=O)N1CCCn2nc(CNc3ncccn3)cc2C1`, for which the cytotoxicity at 10 µM was 4.83%. The value for `CN1CC2(CCCN(Cc3nnc(-c4ccccc4)o3)CC2)OC1=O` (stereo unspecified) was 0.184%; that for `O=C(c1ccccc1C(F)(F)F)N1C[C@@H](CN2CCOCC2)[C@@H](CO)C1` was -3.7%; that for `O=C(Nc1ccc(-c2ccn[nH]2)cc1)C1CCCN(Cc2ccoc2)C1` (stereo unspecified) was -0.16%. As to `O=C(O)c1cccc(N2CCC(Oc3cccc(F)c3)CC2)n1`, the cytotoxicity at 10 µM was -44.1%. The value for `CN(Cc1cccc(-n2cccn2)c1)Cc1c[nH]cn1` was 5.67%. The value for `COc1ccc2c(c1)C(C(=O)NCCN1CCOC1=O)CC(=O)N2` (stereo unspecified) was 8.68%.

Take `Cn1cnc2cc(C(=O)N3CCC(c4ccccc4C(=O)O)C3)cnc21` (stereo unspecified): the cytotoxicity at 10 µM was -8.98%. Under `Cc1ccc2c(-c3nc4c([nH]3)CCNC4C(=O)O)cccc2n1` (stereo unspecified) stands -3.15%. Under `O=C(O)c1ccccc1C1CCN(C2CCN(c3ccccc3)CC2)C1` (stereo unspecified) stands -14.5%; under `CCC(CO)N(Cc1cccnc1)C(=O)c1ccc(C)[nH]c1=O` (stereo unspecified), -3.95%.

For `CS(=O)(=O)NC1CCN(C(=O)c2coc(CN3CCOCC3)c2)CC1`, the cytotoxicity at 10 µM was found to be 3.54%. The value for `CCN1CCC(Cn2ccc3c(OC)c(OC)ccc3c2=O)C1` (stereo unspecified) was -4.7%. Under `CC(C)N1CCC2(CC1)CC(=O)N(Cc1cc(F)cc(F)c1)C2` stands 9.03%.

For the compound `CN(C)C(=O)Cc1ccc(-c2cccc3c2CCNC3)cc1`, the cytotoxicity at 10 µM came out at 2.28%. On to `Cc1cc2cccc(C(=O)N3CC[C@@H](N)[C@H](O)C3)c2o1`, for which the cytotoxicity at 10 µM was -0.193%. As for `Cc1cc(C)c2nc(CN3CCC(CN)CC3)cc(O)c2c1`, the cytotoxicity at 10 µM was 2.55%. The value for `CN(C)CCN(C)C1CCN(C(C(=O)O)c2ccc(F)c(Cl)c2)CC1` (stereo unspecified) was 2.95%. `CC(=O)CCCC(=O)N(Cc1ccsc1)CC(C)C`: the cytotoxicity at 10 µM is -50.3%. For the compound `CCc1ccccc1-c1cc(OC)nc(N)n1`, the cytotoxicity at 10 µM was -3.3%. The value for `Cc1ncc(CN2CCC(CNS(=O)(=O)C3CC3)C2)cn1` (stereo unspecified) was 2.84%; that for `CN(C)C1CCCN(Cc2cccc(Cn3cccn3)c2)CC1` (stereo unspecified) was -12.6%. The value for `Cn1cccc1-c1cc(C(=O)NCCCc2csc(N)n2)[nH]n1` was -8.9%; that for `c1csc(CCC2CCCCN2Cc2noc(C3CC3)n2)c1` (stereo unspecified) was 0.562%. Under `O=C(O)C(c1ccc2c(c1)OCO2)N1CCCC1` (stereo unspecified) stands -3.04%; under `Cc1ncccc1OC1(C(=O)NCCNc2ccccc2)CCNCC1`, -12.4%. As to `CCOCCn1c(=O)[nH]c2cc(C(=O)N(C)Cc3nc(C)cs3)ccc21`, the cytotoxicity at 10 µM is -10.6%. Under `CCNC(=O)N1CCN(Cc2nc3ccccc3[nH]2)[C@@H]2CS(=O)(=O)C[C@@H]21` stands 14.1%; under `Cc1cnn(CCNCc2csc(-c3ccccc3)n2)c1`, -9.48%. In the case of `CNC(=O)c1ccc(C(=O)N2CCCC(n3cc(C)cn3)C2)cn1` (stereo unspecified), the cytotoxicity at 10 µM was -0.884%.

As for `Cc1noc(C)c1CN(C)C(=O)NC1CCN(C2CC2)CC1`, the cytotoxicity at 10 µM is -10.1%. With `Cc1cnc(CN(C)C2CCN(CC(=O)Nc3c(C)n[nH]c3C)C2)o1` (stereo unspecified), the cytotoxicity at 10 µM is -6.38%. Under `CC(C)(C)c1cn2nc(N3CCC[C@@H]3CO)sc2n1` stands 3.64%. For the compound `CN(C)CCn1c2c(ccc1=O)CC(NCc1cccnc1)CC2` (stereo unspecified), the cytotoxicity at 10 µM amounted to 14.4%.

As to `Cc1ccc(C(=O)N2CCC3(CCN(C(=O)c4cccnc4)C3)CC2)o1`, the cytotoxicity at 10 µM is 0.101%. The value for `CC1c2ncc(CN3CCN(C)CC3)n2CCN1Cc1cccnc1` (stereo unspecified) was -2.12%; that for `Cc1cccc(CN2Cc3[nH]nc(COc4cccnc4)c3C2)n1` was 0.288%; that for `CC(=O)N1CCC2(CC1)CN(C(=O)c1cccnc1)c1ccc(F)cc12` was -108%. Under `CCC1=N[C@@]2(CC[C@@H]3CN(Cc4ccc(C)cc4)C[C@@H]32)C(=O)N1C` stands -95%; under `CN1C[C@@H]2CC[C@H]1CN(C(=O)COCc1nc3ccc(F)cc3[nH]1)C2`, -1.88%.
